# CHT block: human CHT choline transport inhibition. actives 0.86% (n = 310,000). AID 488975. B-score at 10 µM. Q9GZV3. CHT-expressing cells, membrane potential dye, choline response; stronger effect = lower value;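 active = B-score over 3 SD under the library average, and starting fluorescence ratio not unusually high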;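 note: choline stimulus applied at its EC90 after an EC20 pre-addition; B-score computed on integrated fluorescence ratio after choline addition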
# ABCB6 inh 2: blocks the human ABCB6 transporter | K562-ABCB6 porphyrin accumulation, flow cytometry, 1 h; stronger effect = lower value | Q9NP58 | actives 0.19% (n = 360,000) | fluorescence ratio to DMSO, % at 10 µM;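 active = fluorescence ratio to DMSO below 75%, the collection mean minus 3 SD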;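 note: signal is porphyrin accumulated inside mitochondria; 100% equals median channel fluorescence of DMSO control wells; lower ratio means ABCB6 inhibition with less porphyrin fluorescence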
# Target sequence (Q9NP58 whole entry, looked up): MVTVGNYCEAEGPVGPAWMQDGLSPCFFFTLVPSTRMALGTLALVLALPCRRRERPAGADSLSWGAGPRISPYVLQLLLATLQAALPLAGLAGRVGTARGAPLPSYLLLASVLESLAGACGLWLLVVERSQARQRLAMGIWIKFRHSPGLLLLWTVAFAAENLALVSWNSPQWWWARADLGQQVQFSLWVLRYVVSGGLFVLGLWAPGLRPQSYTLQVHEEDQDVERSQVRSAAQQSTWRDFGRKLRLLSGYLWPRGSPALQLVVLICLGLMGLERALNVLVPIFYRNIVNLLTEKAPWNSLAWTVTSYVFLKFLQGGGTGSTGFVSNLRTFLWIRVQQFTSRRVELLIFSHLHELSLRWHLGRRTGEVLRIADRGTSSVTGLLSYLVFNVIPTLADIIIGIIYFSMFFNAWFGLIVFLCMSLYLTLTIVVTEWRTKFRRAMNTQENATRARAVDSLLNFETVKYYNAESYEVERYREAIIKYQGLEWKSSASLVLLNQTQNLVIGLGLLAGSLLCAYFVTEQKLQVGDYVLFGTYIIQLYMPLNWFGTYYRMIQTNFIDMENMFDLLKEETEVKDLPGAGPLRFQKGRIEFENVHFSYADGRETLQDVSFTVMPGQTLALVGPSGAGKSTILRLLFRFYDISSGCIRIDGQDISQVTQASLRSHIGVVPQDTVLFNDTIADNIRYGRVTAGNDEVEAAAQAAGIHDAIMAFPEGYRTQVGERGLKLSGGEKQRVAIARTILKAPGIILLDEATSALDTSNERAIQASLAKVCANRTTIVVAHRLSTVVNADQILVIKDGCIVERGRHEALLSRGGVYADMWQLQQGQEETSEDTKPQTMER
# TNAP inh noacc: TNAP (human) inhibition, acceptor-free conditions. P05186. purified TNAP, CDP-star luminescence, 30 min. inhibition, % at 20 µM. actives 0.26% (n = 200,000). AID 1012;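 active = tissue-nonspecific alkaline phosphatase inhibition above about 50% at 20 µM in the single-dose screen, limit read from the data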;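 note: 0% = DMSO negative control and 100% = EDTA positive control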
# CHT allo act: allosterically activates the human high affinity choline transporter. B-score at 10 µM. actives 0.49% (n = 310,000). Q9GZV3. CHT-expressing cells, membrane potential dye, choline EC20; stronger effect = higher value; LV-AA mutant CHT in HEK293 cells;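 active = initial fluorescence not abnormally high and integrated response B-score, plate-corrected, over 3 SD above library mean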
# TNAP inh hiacc: TNAP (human) inhibition, high acceptor. P05186. purified TNAP, CDP-star luminescence, 1 M DEA. inhibition, % at 20 µM. actives 0.03% (n = 200,000). AID 1135;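 active = over 50% inhibition of tissue-nonspecific alkaline phosphatase at 20 µM in the single-dose screen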;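 note: plate controls were DMSO wells for no effect and EDTA-quenched wells as full inhibition for full effect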
# TNAP act hiacc: TNAP (human) activation, high acceptor; P05186; purified TNAP, CDP-star luminescence, 1 M DEA, 30 min; stronger effect = higher value; 0 = EDTA background, 1 = DMSO-only activity; activation factor at 20 µM; 200,000 tested, under 10 active;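 active = activation factor at least 2 at 20 µM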
#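 Measured by: Luminescent substrate turnover signal | Test system: Human TNAP | Input: TNAP 1/800 final | Dosing: 20 µM single point | Schedule: 30 min, room temperature | Controls: EDTA wells as negative control, DMSO wells as positive control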
# CHT act confirm: human CHT activation, confirmatory screen; shares compounds with CHT allo act; CHT-expressing cells, membrane potential dye fluorescence (FDSS); % of choline EC20–EC90 response window; HEK293 expressing CHT LV-AA mutant; choline added at its EC20; activation, % at 10 µM; actives 91% (n = 2,500); AID 504833;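 active = primary screen active, with duplicate mean activation above negative control mean plus 3 SD, cut at about 11% in these data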
# HEK293 MP dye: counter-screen for CHT activators: effect in parental HEK293 cells; ratio readout change at 10 µM, hits read low; AID 623908; shares compounds with CHT allo act; membrane potential dye fluorescence (FDSS); measured after EC20 choline addition; actives 62% (n = 2,500);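 active = duplicate-averaged ratio beyond 3 SD from buffer wells, up or down, though filed actives are nearly all decreases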
# Starred values were filed as active, the others as inactive; i = inactive; . = no result given. Sampled rows, rich in hits. Any-hit rate of the full collection: about 1.4%.
SMILES,CHT block,ABCB6 inh 2,TNAP inh noacc,CHT allo act,TNAP inh hiacc,TNAP act hiacc,CHT act confirm,HEK293 MP dye
O=[N+]([O-])c1ccc(/C=C/C2=NN(c3ccccc3)C(c3ccco3)C2)cc1 (configuration not stated),i,.,32,15*,24,0.8,51*,i
Cc1cc(OC(C)C(=O)NCCCN2CCOCC2)c2c(C)cc(=O)oc2c1 (configuration not stated),i,104,.,i,.,.,50*,-41*
O=C(CSc1nccn1-c1ccccc1)NCc1ccc(F)cc1,i,94,-19,i,-5,1.1,.,.
Cc1[nH]ccc2c1[nH]c1cc(=O)ccc12,i,101,.,i,.,.,50*,-49*
CC1(C)CC2CC(C)(CN2C(=O)COC(=O)c2ccccc2C(F)(F)F)C1 (configuration not stated),.,91,.,.,.,.,.,.
Cc1noc(C)c1CSc1nc2ccccc2c(=O)n1-c1ccccc1,i,96,-10,9.3*,-5,1.1,35*,i
CCOc1ccc(NC(=S)N2CCN(S(C)(=O)=O)CC2)cc1,i,102,.,i,.,.,.,.
O=C(NC1CCCC1)C(c1ccncc1)N(Cc1ccccc1)C(=O)Cc1cccs1 (configuration not stated),i,103,-11,i,-4,1,.,.
CCOC(=O)C[C@H]1c2cc(C(F)(F)F)ccc2S(=O)(=O)N1Cc1ccccc1,i,93,.,i,.,.,7,i
COC(=O)c1c(NC(NC(=O)c2ccccc2)(C(F)(F)F)C(F)(F)F)sc2c1CCN(C)C2,i,98,-6,7.2*,-1,1,69*,-59*
Cc1cc[n+](-c2ccccc2)c2ccccc12,i,93,-3,7*,-1,1,32*,-44*
O=C(Nc1nc(-c2cccs2)c(-c2ccccc2)s1)c1ccco1,i,102,-9,i,-5,1,.,.
COc1ccc(/C=N/Nc2ccccn2)cc1O,i,102,.,i,.,.,35*,-48*
CCCc1nnc(NC(=O)C(CC)OC(=O)c2cc(C)nc3ccccc23)s1 (configuration not stated),i,97,-7,6.3*,-3,1,22*,i
CCOC(=O)Cc1csc(SCC(=O)N(CC(C)C)c2c(N)n(Cc3ccccc3)c(=O)[nH]c2=O)n1,i,99,.,i,.,.,.,.
Cn1c(=O)c2c(nc(N3CCc4ccccc4C3)n2Cc2ccc(Br)cc2)n(C)c1=O,i,96,0,i,-4,1,28*,-26*
COc1cc2c(cc1OC)C(c1ccccc1)N(C(=O)c1ccccc1)CC2 (configuration not stated),i,102,.,i,.,.,.,.
CCSc1nc2sc3c(c2c(=O)n1-c1ccccc1)CCN(C)C3,i,104,.,i,.,.,.,.
CNC(=O)Cn1c(C)cc(=O)c2cccc(C)c21,i,97,.,10*,.,.,63*,-73*
CC(C)C[C@H](NC(=O)[C@H](Cc1ccccc1)n1c(=O)[nH]c2ccccc2c1=O)C(=O)N1CCC[C@@H]1C(=O)O,i,105,.,i,.,.,.,.
CCOC(=O)C1=C(N)OC2=C(C(=O)CC(C)(C)C2)C1c1ccc(C)s1 (configuration not stated),i,95,-2,i,4,1,.,.
Cc1ccc(C)c(N2C(=O)c3cc(N4CCOCC4)c([N+](=O)[O-])cc3C2=O)c1,i,100,0,i,0,1,.,.
CCC1CCCCN1CCCNC(=O)c1ccc2c(=O)n(CCOC)c(=O)[nH]c2c1 (configuration not stated),i,90,.,i,.,.,.,.
Cc1ccn2cc(-c3ccc(Br)cc3)nc2c1,i,96,.,i,.,.,.,.
O=[N+]([O-])c1ccc(S(=O)(=O)Nc2ccc(-c3ccc(N4CCCC4)nn3)cc2)cc1,i,97,.,i,.,.,15*,i
SMILES,CHT block,ABCB6 inh 2,TNAP inh noacc,CHT allo act,TNAP inh hiacc,TNAP act hiacc,CHT act confirm,HEK293 MP dye
Cn1c(NCCCO)nc2c1c(=O)n(Cc1ccccc1F)c(=O)n2C,i,100,-11,i,-5,1,.,.
COc1cc(/C=C/C(=O)NC(C)CCc2ccccc2)cc(OC)c1OC (configuration not stated),i,83,-8,i,-2,1,0,i
COc1ccccc1NC(=O)CC(c1ccc(F)cc1)c1ccco1 (configuration not stated),i,96,.,i,.,.,24*,i
c1ccc(NCc2nc3ccccc3n2CCOc2ccccc2)cc1,i,95,-6,i,2,1,.,.
CCOC(=O)c1c(NC(=O)CSc2nc3ccccc3o2)sc(C(C)=O)c1C,i,85,0,9.1*,0,1,12*,i
Clc1ccccc1-c1nn2c(-c3ccccn3)nnc2s1,i,95,-4,i,-12,1.1,43*,-38*
Cc1c2c(n3c(nc4ccccc43)c1C#N)N(CCCN(C)C)CC2,i,100,-25,7*,-16,1.2,44*,-66*
CN1CCN(c2ccccc2NC(=O)c2ccc(N3CCCC3)c([N+](=O)[O-])c2)CC1,i,94,-1,i,5,1,18*,-44*
COc1cc2c(cc1OC)-c1cc(OCCN3CCOCC3)nc(=O)n1CC2,i,636,-11,6.5*,-4,1,55*,-44*
CN(CCc1ccccn1)C(=O)CCC1CCCN(C(=O)c2ccccn2)C1 (configuration not stated),i,123,-2,i,-2,1,.,.
CCN1CCN(CC(=O)c2c(C)n(C)c3ccc(OC)cc23)CC1,i,90,-13,i,-16,1.2,53*,-33*
Cc1nc2ccccc2c2ncccc12,i,97,.,i,.,.,.,.
Cc1cc(=O)n2c3ccccc3n(CC(O)CN3CCCC3)c2c1C#N (configuration not stated),i,93,-7,6.9*,-2,1,52*,-46*
Cn1c(-c2ccccc2)cc(=O)n1-c1ccccc1,.,99,.,.,.,.,.,.
Brc1ccc2nc(C3CCCCC3)c(CC3CCCCC3)n2c1,.,91,.,.,.,.,.,.
CN(C)CCC(C(=O)c1ccccc1)c1ccccn1 (configuration not stated),.,99,.,.,.,.,.,.
COc1ccc(CCN=C(N)NS(=O)(=O)c2ccc(OC)cc2)cc1,i,105,-8,i,-3,1,.,.
Cc1cc(/C=N\NC(=O)CC(=O)NC2CCCCC2)c(C)n1-c1cccc(Cl)c1Cl,i,101,-5,12*,-8,1.1,23*,i
